Test results from article PMC4083110 (Molecular & Cellular Proteomics : MCP, 2014).

Assays:
[1] = target: T1, SHC1 SH2 domain (Homo sapiens, UniProt P29353); experiment: FP saturation binding; settings: result in words
T1 sequence (P29353 488-579 limits assumed): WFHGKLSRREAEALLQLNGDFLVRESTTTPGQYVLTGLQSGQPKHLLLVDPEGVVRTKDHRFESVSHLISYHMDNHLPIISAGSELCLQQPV
How it was run: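 Tandem SH2 proteins were kept with their linkers. Synthetic phosphotyrosine peptides were run in automated high-throughput FP saturation binding. Millipolarization was fitted to Pobs = Pmax·[Protein]/(KD+[Protein]) by least squares to give KD per protein/peptide pair.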

[2] = system: PIK3R-derived SH2 domains; experiment: FP saturation binding, domain family; parameters: species or system human; settings: for recruitment of PIK3R (PI3KR) SH2 domains: FP, result in words
How it was run: (§1)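 Multi-SH2 genes were used as tandem proteins that kept the linker residues. Automated high-throughput FP saturation binding was run against 178 synthetic phosphopeptides from RTK, GAB1 and androgen receptor tyrosine sites. Millipolarization readings were fitted to P_obs = Pmax·[Protein]/(K_D+[Protein]) by least squares regression to give K_D.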

[3] = target: T2, Shp2/PTPN11 SH2 domain (Homo sapiens, UniProt Q06124); experiment: FP saturation binding, construct not stated; settings: result in words
T2 sequence (Q06124 2-593): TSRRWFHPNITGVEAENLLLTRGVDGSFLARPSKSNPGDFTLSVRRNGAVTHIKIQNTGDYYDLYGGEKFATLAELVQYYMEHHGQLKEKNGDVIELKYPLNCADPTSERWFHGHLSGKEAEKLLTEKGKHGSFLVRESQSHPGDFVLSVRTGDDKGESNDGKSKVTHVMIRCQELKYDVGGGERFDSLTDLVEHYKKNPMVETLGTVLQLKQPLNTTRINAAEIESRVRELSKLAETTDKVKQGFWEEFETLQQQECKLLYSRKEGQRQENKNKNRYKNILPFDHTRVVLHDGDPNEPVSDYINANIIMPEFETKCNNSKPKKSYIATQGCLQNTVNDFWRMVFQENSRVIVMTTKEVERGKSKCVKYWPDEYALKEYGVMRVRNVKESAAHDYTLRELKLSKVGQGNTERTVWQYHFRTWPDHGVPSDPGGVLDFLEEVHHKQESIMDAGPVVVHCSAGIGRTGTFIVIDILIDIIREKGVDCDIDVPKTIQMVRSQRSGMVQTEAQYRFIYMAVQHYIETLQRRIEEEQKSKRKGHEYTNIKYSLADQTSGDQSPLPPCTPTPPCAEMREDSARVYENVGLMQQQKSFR
How it was run: as §1

[4] = system: c-Src family kinase SH2 domains; experiment: FP saturation binding, domain family; parameters: species or system human; settings: result in words
How it was run: as §1

[5] = target: T3, RASA1 SH2 domains (Homo sapiens, UniProt P20936); experiment: FP saturation binding, construct not stated; settings: result in words
T3 sequence (P20936 181-441 limits assumed): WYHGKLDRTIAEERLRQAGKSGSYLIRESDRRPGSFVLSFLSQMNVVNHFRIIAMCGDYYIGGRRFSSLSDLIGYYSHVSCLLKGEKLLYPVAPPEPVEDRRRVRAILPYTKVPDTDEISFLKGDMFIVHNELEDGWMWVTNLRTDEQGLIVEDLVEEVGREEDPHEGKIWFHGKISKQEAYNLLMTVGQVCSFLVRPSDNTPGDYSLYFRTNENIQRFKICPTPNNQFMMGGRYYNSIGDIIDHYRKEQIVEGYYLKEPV
How it was run: as §1

[6] = target: T4, PLCG1 SH2 domains (Homo sapiens, UniProt P19174); experiment: FP saturation binding, construct not stated; settings: result in words
T4 sequence (P19174 550-756 limits assumed): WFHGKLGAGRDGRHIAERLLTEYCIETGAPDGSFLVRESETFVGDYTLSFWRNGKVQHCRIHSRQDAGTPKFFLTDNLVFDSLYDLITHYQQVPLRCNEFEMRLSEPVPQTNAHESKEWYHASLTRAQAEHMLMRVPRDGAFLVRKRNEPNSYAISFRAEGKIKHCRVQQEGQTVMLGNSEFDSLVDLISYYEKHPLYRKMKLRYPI
How it was run: as §1

[7] = target: T5, PLCG2 SH2 domains (Homo sapiens, UniProt P16885); experiment: FP saturation binding, construct not stated; settings: result in words
T5 sequence (P16885 532-735 limits assumed): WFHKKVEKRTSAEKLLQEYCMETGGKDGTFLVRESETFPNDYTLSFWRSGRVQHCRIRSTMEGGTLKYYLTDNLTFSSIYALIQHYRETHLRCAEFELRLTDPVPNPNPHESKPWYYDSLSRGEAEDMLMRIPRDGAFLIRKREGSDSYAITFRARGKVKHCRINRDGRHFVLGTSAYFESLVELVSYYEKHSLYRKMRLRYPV
How it was run: as §1

[8] = target: PIK3R1 SH2 domains (Homo sapiens, UniProt P27986); experiment: FP saturation binding, construct not stated; settings: result in words
PIK3R1 SH2 domains, sequence (P27986 2-724): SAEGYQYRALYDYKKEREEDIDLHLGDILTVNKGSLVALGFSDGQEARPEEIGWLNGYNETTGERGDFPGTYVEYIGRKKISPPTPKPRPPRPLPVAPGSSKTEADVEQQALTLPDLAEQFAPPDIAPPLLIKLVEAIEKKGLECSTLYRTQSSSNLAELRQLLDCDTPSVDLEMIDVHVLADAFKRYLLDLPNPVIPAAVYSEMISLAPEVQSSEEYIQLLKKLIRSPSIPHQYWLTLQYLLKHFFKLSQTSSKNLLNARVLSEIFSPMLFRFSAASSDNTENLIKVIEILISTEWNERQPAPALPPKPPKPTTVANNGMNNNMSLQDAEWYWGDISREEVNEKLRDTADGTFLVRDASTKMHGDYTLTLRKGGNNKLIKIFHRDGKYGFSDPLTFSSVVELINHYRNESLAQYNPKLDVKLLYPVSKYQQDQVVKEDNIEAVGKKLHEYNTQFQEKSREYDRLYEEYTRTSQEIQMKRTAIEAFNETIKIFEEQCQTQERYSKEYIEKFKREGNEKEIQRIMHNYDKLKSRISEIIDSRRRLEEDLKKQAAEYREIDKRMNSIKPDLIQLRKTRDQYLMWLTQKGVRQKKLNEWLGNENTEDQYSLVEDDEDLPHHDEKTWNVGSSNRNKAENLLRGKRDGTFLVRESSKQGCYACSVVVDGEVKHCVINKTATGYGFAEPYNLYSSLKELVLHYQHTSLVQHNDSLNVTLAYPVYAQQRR
How it was run: as §1

[9] = system: PIK3R3 SH2 domains; experiment: FP saturation binding, construct not stated; parameters: species or system human; settings: result in words
How it was run: as §1

[10] = target: CRK SH2 domain (Homo sapiens, UniProt P46108); experiment: FP saturation binding; settings: result in words
CRK SH2 domain, sequence (P46108 13-118 limits assumed): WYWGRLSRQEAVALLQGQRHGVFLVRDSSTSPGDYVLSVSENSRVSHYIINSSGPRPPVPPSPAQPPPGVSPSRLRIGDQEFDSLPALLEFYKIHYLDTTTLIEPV
How it was run: as §1

[11] = target: CRKL SH2 domain (Homo sapiens, UniProt P46109); experiment: FP saturation binding; settings: result in words
CRKL SH2 domain, sequence (P46109 14-102 limits assumed): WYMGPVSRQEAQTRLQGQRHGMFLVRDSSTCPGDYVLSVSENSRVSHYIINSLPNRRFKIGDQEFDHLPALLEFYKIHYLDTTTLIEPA
How it was run: as §1

Substance: LPPPXQLINVPPd [GAB1 Tyr(P)-162]
- interaction with SHC1 SH2 domain [1]: unable to detect

Substance: LQPEXCPDPLYEd [c-Met Tyr(P)-1307]
- recruitment of PIK3R (PI3KR) SH2 domains [2]: moderate recruitment
- recruitment of Shp2/PTPN11 SH2 domain [3]: recruit

Substance: NNYVXIDPTQLPd [c-Kit Tyr(P)-570]
- recruitment of c-Src family kinase SH2 domains [4]: recruited

Substance: PAEMXDIMKTCWd [c-Kit Tyr(P)-900]
- recruitment of c-Src family kinase SH2 domains [4]: recruited

Substance: PGNTXQIPRTFPd [GAB1 Tyr(P)-317]
- recruitment of RASA1 SH2 domains [5]: confirmed

Substance: PIDYXFPPQKTCd [AR Tyr(P)-553]
- recruitment of PIK3R (PI3KR) SH2 domains [2]: relatively high affinity
- recruitment of PLCG1 SH2 domains [6]: recruitment sites
- recruitment of PLCG2 SH2 domains [7]: recruitment sites

Substance: QEANXVPMTPGTd [GAB1 Tyr(P)-472]
- recruitment of PIK3R1 [8]: confirmed
- recruitment of PIK3R3 [9]: high affinity

Substance: QQMIXDSPPSRAd [GAB1 Tyr(P)-242]
- recruitment of CRK SH2 domain [10]: no CRK SH2 domain interactions

Substance: SEENXVPMNPNLd [GAB1 Tyr(P)-627]
- interaction with SHC1 SH2 domain [1]: interactions were identified
- recruitment of PIK3R1 [8]: confirmed
- recruitment of PIK3R3 [9]: high affinity

Substance: SQDCXDIPRAFPd [GAB1 Tyr(P)-406]
- recruitment of CRK SH2 domain [10]: no CRK SH2 domain interactions
- recruitment of CRKL SH2 domain [11]: CRKL SH2 domain interactions
- recruitment of PLCG1 SH2 domains [6]: confirmed

Substance: STNEXMDMKPGVd [c-Kit Tyr(P)-721]
- midpoint dissociation constants ([2]; FP saturation binding, all PIK3R SH2 domains, in words): sub-micromolar
- recruitment of PIK3R (PI3KR) SH2 domains [2]: highest affinity

Substance: TDSSXCIPTAGMd [GAB1 Tyr(P)-373]
- recruitment of CRK SH2 domain [10]: no CRK SH2 domain interactions
- interaction with SHC1 SH2 domain [1]: interactions were identified
- recruitment of PLCG1 SH2 domains [6]: confirmed

Substance: VITEXCCYGDLLd [c-Kit Tyr(P)-672]
- recruitment of CRK SH2 domain [10]: recruited
- recruitment of c-Src family kinase SH2 domains [4]: recruited

Substance: VKPIXFHTQ [AR Tyr(P)-915]
- recruitment of PLCG1 SH2 domains [6]: recruitment sites
- recruitment of PLCG2 SH2 domains [7]: recruitment sites

Substance: VSISXDIPPTPGd [GAB1 Tyr(P)-307]
- recruitment of CRK SH2 domain [10]: no CRK SH2 domain interactions
- recruitment of PLCG1 SH2 domains [6]: confirmed
- recruitment of RASA1 SH2 domains [5]: confirmed
